These results are taken from ChEMBL document CHEMBL3745596, “Chlorophenoxy aminoalkyl derivatives as histamine H(3)R ligands and antiseizure agents” (Bioorg Med Chem, 2016).

Calls of active or inactive are those of the source.

For data set [1], the system named is Mus musculus. As to the kind of experiment: Neurotoxicity in CF1 albino mouse assessed as death at 300 mg/kg, ip after 0.5 hrs by rotarod test. Type of data set: toxicity, organism-based. The note with it: in vivo. The essentials: (§1)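 Male albino CF-1 mice dosed ip with compound suspended in 0.5% methylcellulose, then placed on a 1-inch knurled plastic rod turning at 6 rpm. A fall three times within 1 min counted as neurotoxicity. Observations were made at 0.5 h and 4 h after dosing. Result given as animals showing toxicity per animals tested, with the kind of toxicity recorded.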
On the technique in general: In the rotarod test animals must keep their balance on a rotating rod.

The subject of data set [2] is Mus musculus. Briefly: Neurotoxicity in CF1 albino mouse assessed as unable to grasp rotarod and death at 100 mg/kg, ip after 0.5 hrs by rotarod test. The data set is classed as toxicity, organism-based. The following applies: in vivo. The essentials: as §1
The subject of a further data set is HEK293. As to the kind of experiment: Antiproliferative activity against human HEK293 cells assessed as cell viability after 48 hrs by formazan EZ4U dye based assay. The following applies: HEK293, 48 h. The essentials:
(§2)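 HEK-293 (1.5 × 10⁴/well) or IMR-32 (2 × 10⁴/well) cells in DMEM with 10% FBS, 37 °C, 5% CO₂, grown 24 h to about 60% confluence; compounds 0.01–250 µM final, DMSO at most 1%, 48 h.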

For data set [3], the system named is Mus musculus. Briefly: Anticonvulsant activity in CF1 albino mouse assessed as protection against subcutaneous pentetrazole-induced seizure at 30 mg/kg, ip after 4 hrs. Type of data set: functional, organism-based. The essentials:
(§3)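 Male CF-1 mice, ip in 0.5% methylcellulose; pentetrazole at CD97 (85 mg/kg) injected subcutaneously in a loose fold of neck skin. Observed 30 min; absence of even a threshold seizure (single clonic spasm lasting at least 5 s) counted as protection. Scored protected/tested, or ED50.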

For a further data set, the system named is Liver microsome. As to the kind of experiment: Drug metabolism in human liver microsomes after 2 hrs by UPLC-MS/MS analysis. The data set is classed as ADME. The essentials:
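Pooled adult male and female human liver microsomes 1 mg/mL in 0.1 M Tris–HCl pH 7.4 with NADPH regeneration system; started after 5 min preincubation at 37 °C, incubated 2 h at 37 °C, stopped with cold methanol, centrifuged, supernatant analysed by UPLC with ESI tandem quadrupole MS.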

Data set [4] relates to Mus musculus. Briefly: Neurotoxicity in CF1 albino mouse at 30 mg/kg, ip after 0.5 hrs by rotarod test. The following applies: in vivo. Type of data set: toxicity, organism-based. The essentials: (§4)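 Rotarod neurotoxicity in male albino CF-1 mice dosed ip with compound suspended in 0.5% methylcellulose. Animal placed on a 1 inch diameter knurled plastic rod rotating at 6 rpm. Neurotoxicity scored when the animal falls off three times within 1 min. Readout is number of animals toxic/number tested at the stated time after dosing. TD50 with 95% confidence interval from the quantitative study.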

The subject of data set [5] is Mus musculus. As to the kind of experiment: Neurotoxicity in CF1 albino mouse at 3 mg/kg, ip after 0.5 hrs by rotarod test. The data set is classed as toxicity, organism-based. The following applies: in vivo. The essentials: as §4
Data set [6] relates to Mus musculus. As to the kind of experiment: Anticonvulsant activity in CF1 albino mouse assessed as protection against subcutaneous pentetrazole-induced seizure at 30 mg/kg, ip after 0.5 hrs. Type of data set: functional, organism-based. The essentials: as §3
Data set [7] deals with Mus musculus. As to the kind of experiment: Anticonvulsant activity in CF1 albino mouse assessed as protection against maximal electroshock-induced seizure at 100 mg/kg, ip after 0.5 hrs. The data set is classed as functional, organism-based. The essentials:
(§5)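 Male CF-1 mice dosed ip as suspension in 0.5% methylcellulose. Corneal electrodes deliver 60 Hz alternating current, 50 mA for […], after a drop of 0.5% tetracaine HCl in 0.9% NaCl per eye. Protection means abolition of hindlimb tonic extension; scored as protected/tested, or ED50 with 95% confidence interval.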
(The maximal electroshock test induces tonic seizures with an electrical stimulus.)

The subject of data set [8] is Mus musculus. As to the kind of experiment: Neurotoxicity in CF1 albino mouse at 10 mg/kg, ip after 0.5 hrs by rotarod test. The data set is classed as toxicity, organism-based. The following applies: in vivo. The essentials:
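Rotarod neurotoxicity in male CF-1 mice dosed ip as 0.5% methylcellulose suspension: mouse placed on 1 inch knurled rod rotating at 6 rpm; toxicity when the animal falls off three times within 1 min, with other signs noted. Scored as toxic/tested at 0.5 h and 4 h.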

For data set [9], the system named is Mus musculus. As to the kind of experiment: Neurotoxicity in CF1 albino mouse at 300 mg/kg, ip after 4 hrs by rotarod test. The following applies: in vivo. The data set is classed as toxicity, organism-based. The essentials: as §4
In data set [10] the test system is Mus musculus. Briefly: Anticonvulsant activity in CF1 albino mouse assessed as protection against maximal electroshock-induced seizure at 30 mg/kg, ip after 4 hrs. Type of data set: functional, organism-based. The essentials:
as §5

Data set [11] deals with Mus musculus. As to the kind of experiment: Neurotoxicity in CF1 albino mouse at 30 mg/kg, ip after 4 hrs by rotarod test. The note with it: in vivo. Type of data set: toxicity, organism-based. The essentials: as §4
Data set [12] relates to Mus musculus. Briefly: Anticonvulsant activity in CF1 albino mouse assessed as protection against maximal electroshock-induced seizure at 30 mg/kg, ip after 0.5 hrs. Type of data set: functional, organism-based. The essentials: as §5
Data set [13] can be described thus: Antiproliferative activity against human IMR32 cells assessed as cell viability after 48 hrs by formazan EZ4U dye based assay. The note with it: IMR-32, 48 h. The essentials: as §2
In data set [14] the test system is Mus musculus. Briefly: Anticonvulsant activity in CF1 albino mouse assessed as protection against maximal electroshock-induced seizure at 100 mg/kg, ip after 4 hrs. The data set is classed as functional, organism-based. The essentials:
as §5

A further data set concerns the target Cytochrome P450 3A4 (Homo sapiens, UniProt P08684). As to the kind of experiment: Inhibition of CYP3A4 (unknown origin) up to 10 uM. The data set is classed as ADME.
Data set [15] concerns the target T1, Histamine H3 receptor (Homo sapiens, UniProt Q9Y5N1). Briefly: Displacement of [3H]-Nalpha-methylhistamine from human recombinant histamine H3 receptor expressed in HEK293 cells after 90 mins. Type of data set: cell-based.
Data set [16] has as its system Mus musculus. As to the kind of experiment: Neurotoxicity in CF1 albino mouse at 100 mg/kg, ip after 4 hrs by rotarod test. The data set is classed as toxicity, organism-based. The following applies: in vivo. The essentials: as §4
The test system of the next data set is Rattus norvegicus. As to the kind of experiment: Anticonvulsant activity in Sprague-Dawley rat assessed as protection against maximal electroshock-induced seizure at 30 mg/kg, po. The data set is classed as functional.
Data set [17] addresses T1, Histamine H3 receptor. Briefly: Antagonist activity at human recombinant histamine H3 receptor expressed in HEK293 cells assessed as inhibition of forskolin/(R)(-)-alpha-methylhistamine-induced cAMP accumulation after 1 hr by TR-FRET immunoassay. Type of data set: functional, cell-based. The essentials: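 HEK293 cells stably expressing hH3R, stimulated 30 min at room temperature with (R)(-)-α-methylhistamine (15 nM), forskolin and antagonist (0.1 nM–10 µM range) added together. cAMP read by TR-FRET (Eu-cAMP tracer, ULight anti-cAMP antibody, 1 h), converted via cAMP standard curve to % maximal response. Sigmoidal dose–response fit; mean of three experiments, each in triplicate.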

For data set [18], the system named is Mus musculus. As to the kind of experiment: Anticonvulsant activity in CF1 albino mouse assessed as protection against maximal electroshock-induced seizure at 3 mg/kg, ip after 0.5 hrs. Type of data set: functional, organism-based. The essentials: as §5
Data set [19] has as its system Mus musculus. As to the kind of experiment: Anticonvulsant activity in CF1 albino mouse assessed as protection against maximal electroshock-induced seizure at 10 mg/kg, ip after 0.5 hrs. Type of data set: functional, organism-based. The essentials:
as §5

T1 sequence (Q9Y5N1 whole entry): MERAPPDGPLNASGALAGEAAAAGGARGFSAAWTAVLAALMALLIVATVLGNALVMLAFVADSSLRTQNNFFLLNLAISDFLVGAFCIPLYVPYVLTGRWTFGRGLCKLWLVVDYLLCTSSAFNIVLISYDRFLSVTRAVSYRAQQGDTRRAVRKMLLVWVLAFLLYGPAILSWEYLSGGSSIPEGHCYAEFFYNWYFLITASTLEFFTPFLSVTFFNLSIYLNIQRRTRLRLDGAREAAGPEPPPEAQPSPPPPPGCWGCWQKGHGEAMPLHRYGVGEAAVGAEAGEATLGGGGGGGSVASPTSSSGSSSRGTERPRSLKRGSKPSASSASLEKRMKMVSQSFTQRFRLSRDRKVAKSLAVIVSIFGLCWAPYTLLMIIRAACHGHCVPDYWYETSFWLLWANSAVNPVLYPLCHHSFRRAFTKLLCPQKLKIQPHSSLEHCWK
Cytochrome P450 3A4, sequence (P08684 whole entry): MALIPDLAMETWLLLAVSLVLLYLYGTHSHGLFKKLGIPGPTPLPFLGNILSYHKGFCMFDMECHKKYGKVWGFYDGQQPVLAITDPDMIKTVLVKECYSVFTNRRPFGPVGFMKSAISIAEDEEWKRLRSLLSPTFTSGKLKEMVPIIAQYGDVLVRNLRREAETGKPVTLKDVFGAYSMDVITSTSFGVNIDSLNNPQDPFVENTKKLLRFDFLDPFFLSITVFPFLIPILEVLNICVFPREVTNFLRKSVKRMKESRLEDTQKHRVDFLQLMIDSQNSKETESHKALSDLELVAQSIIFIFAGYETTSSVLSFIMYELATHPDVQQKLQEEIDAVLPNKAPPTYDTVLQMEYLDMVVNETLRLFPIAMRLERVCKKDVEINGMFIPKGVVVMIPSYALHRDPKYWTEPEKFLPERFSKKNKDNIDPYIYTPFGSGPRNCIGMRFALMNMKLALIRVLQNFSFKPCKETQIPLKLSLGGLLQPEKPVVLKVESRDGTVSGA

Consider `Clc1ccc(OCCCCCCCN2CCCCC2)cc1.O=C(O)C(=O)O`, for which the Activity result with Mus musculus [1] is listed as “Toxic”; in the data set with Mus musculus [2], “Toxic”; with Mus musculus [4] it was “Non-toxic”; in the data set with Mus musculus [5], “Non-toxic”; in the data set with Mus musculus [8], “Non-toxic”; with Mus musculus [9], “Non-toxic”. Besides, the Activity entry is reported as “Non-toxic” in the data set with Mus musculus [11], “Non-toxic” in the data set on Mus musculus [16] and 25% in the data set with Rattus norvegicus. Moreover, the IC50 (as a rule, the point on the concentration scale where inhibition reaches its midpoint) in the data set on HEK293 was determined as 33.6 µM; in data set [13], 15.5 µM. Besides, the result in the data set with Mus musculus [3], with Mus musculus [6], in the data set on Mus musculus [10], in the data set on Mus musculus [18] and in the data set on Mus musculus [19] was inactive. For the same compound, in the data set with Liver microsome, the Drug metabolism entry was “metabolite_detected”. For the same compound, the outcome with Mus musculus [7], with Mus musculus [12] and in the data set on Mus musculus [14] was Active. Further, the “inhibition (INH)” value at Cytochrome P450 3A4 is given as “Not Active”. Further, the Ki (usually a measure of affinity in units of concentration, obtained from inhibition or displacement) at Histamine H3 receptor [15] came out at 0.128 µM. Also, the concentration for a half-maximal effect (EC50) (as a rule, the concentration giving half of the maximal effect) at Histamine H3 receptor [17] is 0.075 µM.
